An excerpt weighted towards active compounds, which were near 6.8% of everything screened.
AI-2 QS mod – Vibrio harveyi AI-2 quorum sensing modulators, primary screen, JMH597 strain, luminescence/OD600 ratio. Vibrio harveyi JMH597 AI-2 luminescence/OD600 ratio, 9 h; hits give low values; strain lacks LuxN and CqsS sensors; 0 = neutral-control median. activity change, % at 7.5 µM. actives 0.4% (n = 300,000). AID 2094, 2009; in the data active means activity change below about -75%, passing the limit was not always enough; inconclusive means no clear call, values can overlap the other calls;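 further: luminescence divided by OD600 gain over 9 h not by final OD600 alone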
HSF1 inh – HSF1 inhibitors in luciferase reporter cells, primary screen, cell-based, NIH3T3, luminescence; actives 0.77% (n = 300,000); activity change, negative = inhibition, % at 7.5 µM (by protocol); AID 2098, 2009; NIH3T3-HGL HSE-luciferase, MG132-induced, luminescence 8 h; hits give low values;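 active means more than half of replicate wells show activity change below -50%, luminescence cut by over half; inconclusive means some wells, but at most half, below -50%; inactive means no replicate well below -50%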;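 further: luciferase reports HSF-1 transcriptional activity via heat shock element; 0% = median of DMSO wells and -100% = zero luminescence signal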
HSF1 activator – HSF-1 activators, primary screen, NIH3T3-HGL cells, MG132 stress, luminescence, single point. AID 504408, 2011. actives 1.7% (n = 300,000). NIH3T3-HGL HSF-1 luciferase reporter, 8 h; 100% = twice DMSO control signal. activation, % at 9 µM;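 active means mean replicate activation of at least 50% with a set share of replicates each reaching 50%; inconclusive means only one of those two conditions met; inactive means mean below 50% and too few replicates reaching it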;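 further: 0% = median of the neutral control wells and 100% = twice that signal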
core dimer inh – inhibitors of HCV core protein dimerization, primary screen, biochemical, TR-FRET, high-throughput. TR-FRET GST/Flag-core106 dimerization, 1536-well. inhibition, % at 5 µM. actives 0.33% (n = 300,000);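 active means inhibition above the mean of all tested compounds plus 3 SD, set per screening campaign, cut at about 45% in these data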
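Test system: GST/Flag-tagged HCV core106 proteins; Medium: KF-containing HEPES buffer, pH 7.45, DTT, CHAPS, BSA; Times: compound-protein-antibody incubation 4 h at 22.5 °C; Detection: TR-FRET 671 and 617 nm emission; Benchmarks: wells lacking GST-core106 and wells with excess unlabelled core106.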
ALR inh – inhibitors of human ALR sulfhydryl oxidase, primary screen, biochemical, H2O2 detection, HRP-luminol luminescence, single point; FAD-linked sulfhydryl oxidase ALR (Homo sapiens), P55789; actives 3.8% (n = 290,000); AID 485317, 2010; purified ALR, DTT oxidation; inhibition, % (concentration not given with the values);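 active means mean replicate inhibition above about 79%, with every replicate also reaching it, limit read from the data; inconclusive means only one of the two criteria met; inactive means mean below limit and not every replicate reaching it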
Target sequence (P55789 whole entry, looked up): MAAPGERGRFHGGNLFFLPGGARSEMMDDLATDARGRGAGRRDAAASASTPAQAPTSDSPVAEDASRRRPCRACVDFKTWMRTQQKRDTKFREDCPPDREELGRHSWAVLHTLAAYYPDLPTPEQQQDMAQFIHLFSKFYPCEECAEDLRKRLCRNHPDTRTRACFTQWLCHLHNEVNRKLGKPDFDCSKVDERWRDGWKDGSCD
PHOSPHO1 block – PubChem AID 1565 | inhibition, % at 13.3 µM | Phosphoethanolamine/phosphocholine phosphatase (Homo sapiens), Q8TCT1 | actives 1.1% (n = 290,000) | recombinant PHOSPHO1, absorbance phosphatase assay; in the data active means inhibition above about 60%
Target sequence (Q8TCT1 whole entry, looked up): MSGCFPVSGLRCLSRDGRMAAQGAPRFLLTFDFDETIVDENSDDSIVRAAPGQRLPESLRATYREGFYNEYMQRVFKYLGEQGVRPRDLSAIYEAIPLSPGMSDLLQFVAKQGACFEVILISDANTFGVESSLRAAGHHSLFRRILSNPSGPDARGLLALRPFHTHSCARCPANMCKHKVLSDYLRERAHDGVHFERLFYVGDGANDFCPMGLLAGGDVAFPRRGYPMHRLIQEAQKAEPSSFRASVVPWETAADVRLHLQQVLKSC
Numbers without * were called inactive; ? = inconclusive; nt = no result given.

SMILES | AI-2 QS mod | HSF1 inh | HSF1 activator | core dimer inh | ALR inh | PHOSPHO1 block
CCOc1ccc(C(C)=O)cc1CSc1nnc(-c2ccoc2C)n1N | 19 | -1 | 10 | 46* | ? | 75*
CCOC(=O)c1ccc(N(CC(=O)NC2CCCCC2)C(=O)CNC(=O)c2ccco2)cc1 | 2 | 8 | 29 | -3 | 0 | 16
C=CCOCC(O)CS(=O)(=O)Cc1ccc(Cl)cc1 (stereo not drawn) | 18 | -3 | -4 | -1 | 1 | 13
Cc1ccccc1CN1CCN(C(=O)c2ccc(F)cc2)CC1 | 11 | -63* | -70 | nt | -5 | 24
COc1cccc(NC(=S)NNC(=O)Cn2nc(C(F)F)cc2C(F)F)c1 | 4 | 1 | 12 | -4 | 84* | 36
CC(O)CNc1nc2sc3c(c2c(=O)n1Cc1ccco1)CCCCC3 (stereo not drawn) | 21 | -24 | -37 | -2 | 38 | 8
O=C(NCc1ccccc1)c1onc(CS(=O)(=O)c2ccccn2)c1C(=O)NCc1ccccc1 | 9 | 6 | 15 | 3 | -6 | nt
COc1ccc2cc(C(=O)N3CCC(Cc4ccccc4)CC3)[nH]c2c1 | -4 | 13 | 31 | 13 | -3 | 22
Cc1ccc(OCC(=O)Nc2ccc(N3CCN(S(C)(=O)=O)CC3)cc2)cc1C | 8 | 35 | 61* | 4 | nt | 5
CC(C(=O)c1ccccc1)[n+]1cccc(Br)c1 (stereo not drawn) | 6 | -5 | -15 | 0 | 0 | 24
COc1cc(CCNC(=O)c2ccccc2NC(=O)C2=C(C)OCCS2)cc(OC)c1OC | 36 | 2 | 20 | 0 | -1 | 64*
CCOC(=O)c1c(S(=O)(=O)NCC(=O)NCc2ccccc2Cl)c(C)n(C)c1C | 14 | -4 | 5 | -1 | -1 | 62*
COc1ccc(S(=O)(=O)N2CCC(C(N)=O)CC2)cc1C(=O)N1CCCCCC1 | 16 | 6 | 10 | -5 | nt | -10
Nc1ccc(SCc2cccnc2)cc1 | 38 | 1 | 6 | -1 | 100* | 9
O=C(NCCC1=CCCCC1)c1cccc(S(=O)(=O)N2CCCCC2)c1 | 10 | 11 | 20 | 0 | 0 | nt
CCOC(=O)c1ccc(S(=O)(=O)NCCNCc2ccccc2)cc1 | nt | nt | nt | nt | 4 | nt
Cc1cc(C)c2nc(N3C(=O)C(O)=C(C(=O)c4ccco4)C3c3ccc(O)cc3)sc2c1 (stereo not drawn) | nt | nt | nt | nt | 99* | nt
O=C(COc1ccc(Cl)cc1)NCCCNC(=O)c1ccccn1 | 18 | 30 | 84* | -1 | -1 | 23
COc1cccc(NC(=O)CSc2nc3c(c(=O)n2C)SC(C)C3)c1 (stereo not drawn) | 7 | 4 | 5 | 2 | 99* | 5
COc1ccc(CCNC(=O)CNC(=O)c2ccc(Br)o2)cc1OC | 13 | -8 | -5 | -1 | 19 | nt
CC(C)CCNC(=O)COC(=O)/C=C/c1ccc2ccccc2n1 | 11 | 12 | 19 | -1 | 97* | 16
Cc1cc(C)cc(NC(=S)Nc2cccc3ccccc23)c1 | 17 | -8 | -4 | 5 | -16 | -1
CC(C)C(C(=O)NCc1ccco1)N(CC1CCCO1)C(=O)CNS(=O)(=O)c1ccccc1 (stereo not drawn) | 14 | 1 | -9 | 3 | -10 | 39
CC(=O)NCCc1nc2ccccc2n1CCCCOc1ccccc1 | -15 | 18 | 54* | nt | -12 | 6
Cc1ccc(/C=N/NC(=O)NC23CC4CC(CC(C4)C2)C3)o1 | 13 | 2 | 18 | 5 | -20 | 16
SMILES | AI-2 QS mod | HSF1 inh | HSF1 activator | core dimer inh | ALR inh | PHOSPHO1 block
O=C(NCC(F)(F)F)c1ccc(S(=O)(=O)Nc2ccccc2N2CCCC2)cc1 | nt | nt | nt | nt | -6 | nt
COc1cccc(C(=O)Nc2ccc(N(C)C)cc2)c1OC | 12 | 35 | 71* | -3 | nt | 17
Cc1cc(C)nc(SCC(=O)c2ccc(F)cc2F)n1 | 0 | -11 | 5 | -2 | 6 | 20
CCc1ccc(C2=NNC(=Nc3cccc(S(=O)(=O)N(C)C)c3)SC2)cc1 | 11 | -77* | -78 | 6 | 20 | -15
O=C(Oc1ccc(/C=N/Nc2ccccc2)cc1)c1ccccc1 | 28 | 11 | 20 | 15 | 4 | -46
CCCCC(c1nnnn1C(C)C)N1CCN(C(=O)c2ccco2)CC1 (stereo not drawn) | 5 | -7 | 4 | -6 | nt | 32
CN1CCc2nc(NC(=O)COc3ccc(C#N)cc3)sc2C1 | 36 | -2 | 9 | 5 | -4 | -15
CCOc1cc(/C=C/c2cc(C(=O)O)c3ccccc3n2)ccc1O | 41 | -23 | 2 | -9 | 89* | -18
Cc1ccc(OCC(=O)N/N=C\c2ccc(-c3cccc(C(=O)O)c3)o2)c(C)c1 | 33 | -15 | -9 | 0 | 9 | 11
O=S(=O)(CC(CN1CCCCC1)N1CCCCC1)c1ccc2ccccc2c1 (stereo not drawn) | 30 | 54 | 90* | nt | nt | 13
C=CCOc1ccc2c(c1)C(=NO)c1cc(OCC=C)ccc1-2 | 59 | 5 | 6 | 2 | -4 | 2
CCOC(=O)C1=C(C)NC2=C(C(=O)CCC2)C1c1ccc(N(C)C)cc1 (stereo not drawn) | 9 | -2 | 6 | -1 | 74 | 11
Cc1cc(Nc2ccc(N(C)C)cc2)n2ncnc2n1 | 24 | 4 | 17 | -97 | 98* | 35
OC1C=CSc2nc3ccccc3n21 (stereo not drawn) | 16 | 10 | 0 | 4 | 86* | -23
Cc1ccc(NC(=S)NCCN2CCOCC2)cc1C | 10 | -8 | -7 | -4 | -3 | 42
CN(C)c1ccc(NC(=O)c2cccc(N3C(=O)C4C5C=CC(C5)C4C3=O)c2)cc1 (stereo not drawn) | 26 | 1 | -4 | -8 | 99* | -8
CCOc1cc(/C=N/NC(=O)c2ccc(NC(=O)C3CC3)cc2)ccc1O | 29 | -7 | -11 | -4 | 32 | 9
CCOc1cc(C(=O)NC(C)CCc2ccccc2)cc(OCC)c1OCC (stereo not drawn) | 28 | -1 | 1 | 0 | -12 | 34
CCc1ccc(CNc2ccc(O)cc2)cc1 | 29 | 1 | -10 | 13 | 84* | -3
COc1ccc(C(=O)NNC(=O)c2ccccn2)cc1 | 12 | -68* | -76 | -1 | 29 | -2
